Measured values collected from several papers.
Each line is one published result; the experiments were not run side by side.
Target: Eukaryotic elongation factor 2 kinase (EEF2K, Homo sapiens, UniProt O00418)

Cn1c2c(c3ccc(Cl)c(Cl)c31)C(C#N)C1(CCCC1)NC2=O (stereo not drawn)  ΔTm (thermal stability, DSF; 10 µM): 0 °C
COc1cc2nccc(Oc3ccc(NC(=O)c4c5n(n(-c6ccc(F)cc6)c4=O)CCCC5)cc3)c2cc1OC  inhibition (enzyme activity, inhibitor; 0.1 µM): 8%
CCN1CCC2(CC1)NC(=O)c1c(c3ccc(Cl)c(Cl)c3n1C)C2C#N (racemic)  ΔTm (thermal stability, DSF; 10 µM): 0 °C
CCCOc1ccc(OC)c(F)c1C(=O)c1ccc(C(=O)N[C@@H]2CNC[C@H]2NC(=O)c2ccc3[nH]ncc3c2)cc1  remaining activity (enzyme activity, inhibitor; 10 µM): 128%
Cc1ccc(Nc2nccc(N(C)c3ccc4c(C)n(C)nc4c3)n2)cc1S(N)(=O)=O  inhibition (enzyme activity, inhibitor; 0.3 µM): -7%
FC(F)(F)Oc1cccc(-c2cnc3ccc(-c4ccncc4)nn23)c1  activity vs control (enzyme activity, inhibitor, radiometric; 5 µM): 98%
CNC(=O)c1cc(Oc2ccc(NC(=O)Nc3ccc(Cl)c(C(F)(F)F)c3)cc2)ccn1  inhibition (enzyme activity, inhibitor; 0.3 µM): -6%
CCN1CCN(Cc2ccc(NC(=O)c3ccc(C)c(Oc4ccnc5[nH]ccc45)c3)cc2C(F)(F)F)CC1  inhibition (target engagement in cells, inhibitor, chemoproteomics; A-375; 5 µM): -27.8%
COc1cc(/C=C/C(=O)CC(=O)/C=C/c2ccc(O)c(OC)c2)ccc1O  activity vs control (enzyme activity, inhibitor; 1 µM): 98%
Nc1nc(Nc2ccccc2)sc1C(=O)c1c(F)cccc1F  remaining activity (enzyme activity, inhibitor; 10 µM): 95%
COc1cc(Nc2cnc(C#N)c(O[C@H](C)CN(C)C)n2)ncc1-c1cnn(C)c1  remaining activity (enzyme activity, inhibitor, radiometric; 10 µM): 87%
CN(c1ncccc1CNc1nc(Nc2ccc3c(c2)CC(=O)N3)ncc1C(F)(F)F)S(C)(=O)=O  inhibition (enzyme activity, inhibitor; 1 µM): 0%
COc1cc2ncnc(Nc3ccc(Oc4ccccc4)cc3C)c2cc1OC  inhibition (enzyme activity, inhibitor; 1 µM): 2%
CCN(CC)CCNC(=O)c1c(C)[nH]c(/C=C2\C(=O)Nc3ccc(F)cc32)c1C  inhibition (enzyme activity, inhibitor; 0.3 µM): -15%
Cn1c2c(Cl)c(Cl)ccc2c2cc[nH]c(=O)c21  ΔTm (thermal stability, DSF; 10 µM): -0.3 °C
C=CC(=O)Nc1cc(Nc2nccc(Nc3cc(Cl)c(F)cc3C(C)(C)O)n2)c(OC)cc1N1CC[C@@H](N(C)C)C1  inhibition (enzyme activity, inhibitor; 1 µM): 11%
COc1cc(Cl)c(C(=O)N[C@@H](CN[C@H]2CC[C@@H](N)CC2)Cc2ccc(C#N)cc2)cc1-c1ccc(CN[C@H](C)c2ccc(C)cc2)o1  remaining activity (enzyme activity, inhibitor; 1 µM): 80%
CN1CCC2(CC1)NC(=O)c1c(c3ccc(Cl)c(Cl)c3n1C)C2C#N (racemic)  ΔTm (thermal stability, DSF; 10 µM): -0.1 °C
CC(C)(C)c1nc(-c2cccc(NS(=O)(=O)c3c(F)cccc3F)c2F)c(-c2ccnc(N)n2)s1  remaining activity (enzyme activity, inhibitor, radiometric; 1 µM): 93%
CNc1cc(Oc2cc(C(=O)Nc3cc(N4CCN(C)CC4)cc(C(F)(F)F)c3)ccc2C)ncn1  inhibition (target engagement in cells, inhibitor, chemoproteomics; Huh-7; 1 µM): -99.1%
Cn1c(=O)n(-c2ccc(C(C)(C)C#N)cc2)c2c3cc(-c4cnc5ccccc5c4)ccc3ncc21  remaining activity (enzyme activity, inhibitor; 10 µM): 110%
Cc1cc(NC(=O)c2cccc3cc(-c4cccc5[nH]nc(N)c45)ccc23)ccc1F  activity vs control (enzyme activity, inhibitor; 0.1 µM): 103%
Cn1c2c(c3ccc(Cl)c(Cl)c31)C(C#N)C(C)(C)NC2=O (stereo not drawn)  ΔTm (thermal stability, DSF; 10 µM): -0.5 °C
Cc1cnc(NC2CCOCC2)nc1-n1cnc(C(=O)NC(CN)c2cc(F)cc(Cl)c2)c1 (stereo not drawn)  remaining activity (enzyme activity, inhibitor, radiometric; 1 µM): 108%
